Assay type in all cases: functional, cell-based
Test [1] in a line: Cytotoxicity against human DU145 cells after 72 hrs by MTT assay. To be noted: DU-145, 72 h. Summed up:
(§1)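 Cells cultured in DMEM or RPMI 1640 with 10% FBS. Seeded at about 2 × 10^3 per well and grown 24 h at 37 °C, 5% CO2. Compounds added at final 0.1–1000 uM for 72 h, 5 wells per concentration. MTT added for 4 h at 37 °C, then lysis overnight. Absorbance read at 570 nm against a 650 nm reference; IC50 calculated.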
Background: Tetrazolium dyes change colour on reduction, which living cells bring about.

Test [2] in a line: Cytotoxicity against human HepG2 cells after 72 hrs by MTT assay. The settings on record: HepG2, 72 h. Summed up:
as §1

Test [3] is described as follows: Cytotoxicity against human A549 cells after 72 hrs by MTT assay. The settings on record: A549, 72 h. Summed up: as §1
Test [4] can be described thus: Cytotoxicity against human SH-SY5Y cells after 72 hrs by MTT assay. Put shortly:
as §1

Test [5] can be described thus: Cytotoxicity against human MCF7 cells after 72 hrs by MTT assay. The settings on record: MCF7, 72 h. Put shortly: as §1

What is called IC50 is the midpoint of a concentration-inhibition curve. `N#Cc1cnn2c(Nc3ccc(F)c(Cl)c3)cc(CN(CCCl)CCCl)nc12`: the IC50 in test [1] is 27.4 µM; in test [2] it was 89.4 µM; in test [3] it was greater than 100 µM; in test [4] it was greater than 100 µM; in test [5] it was 76.8 µM.

On to `N#Cc1cnn2c(Nc3cccc(Cl)c3)cc(CN(CCCl)CCCl)nc12`, for which the IC50 in test [1] is 43.5 µM; in test [2] it was 56.6 µM; in test [3], greater than 100 µM; in test [4] it was greater than 100 µM; in test [5] it was 23 µM.

For the molecule `N#Cc1cnn2c(Nc3cccc(N(CCCl)CCCl)c3)cc(CN3CCOCC3)nc12`, the 50% inhibitory concentration (IC50) in test [1] is greater than 100 µM; in test [2], 33.4 µM; in test [3] it was greater than 100 µM; in test [4], 61 µM; in test [5] it was greater than 100 µM.

As to `N#Cc1cnn2c(Nc3cccc(N(CCCl)CCCl)c3)cc(CN3CCC(O)CC3)nc12`, the IC50 is greater than 100 µM in test [1]; 29.7 µM in test [2]; 35.8 µM in test [3]; 36.7 µM in test [4]; 70.4 µM in test [5].

Regarding `N#Cc1cnn2c(Nc3ccc(N(CCCl)CCCl)cc3)cc(CN3CCOCC3)nc12`, the IC50 in test [1] is 10.7 µM; in test [2] it was 5.51 µM; in test [3], 13.6 µM; in test [4] it was 6.71 µM; in test [5], 11.3 µM.

For `N#Cc1cnn2c(Nc3ccc(Br)cc3)cc(CN(CCCl)CCCl)nc12`, the IC50 in test [1] worked out at 33.1 µM; in test [2], 37.2 µM; in test [3], 61.4 µM; in test [4], 49.1 µM; in test [5], 28.3 µM.

On to `Cc1cccc(Nc2cc(CN(CCCl)CCCl)nc3c(C#N)cnn23)c1`, for which the IC50 in test [1] is 35 µM; in test [2] it was 62.1 µM; in test [3], greater than 100 µM; in test [4], 79.9 µM; in test [5] it was 25.8 µM.

Take `CCOC(=O)C1CCN(Cc2cc(Nc3cccc(N(CCCl)CCCl)c3)n3ncc(C#N)c3n2)CC1`: the IC50 in test [1] was greater than 100 µM; in test [2], 88.1 µM; in test [3], greater than 100 µM; in test [4], greater than 100 µM; in test [5], greater than 100 µM.

Consider `N#Cc1cnn2c(Nc3cccc(F)c3)cc(CN(CCCl)CCCl)nc12`, for which the IC50 in test [1] was greater than 100 µM; in test [2], 67.2 µM; in test [3], greater than 100 µM; in test [4], greater than 100 µM; in test [5], greater than 100 µM.

In the case of `N#Cc1cnn2c(Nc3cccc(N(CCCl)CCCl)c3)cc(CN3CCC(c4ccccc4)CC3)nc12`, the IC50 in test [1], in test [2], in test [3], in test [4] and in test [5] was greater than 100 µM throughout.

On to `CN(C)Cc1cc(Nc2cccc(N(CCCl)CCCl)c2)n2ncc(C#N)c2n1`, for which the IC50 in test [1] turned out to be 59.3 µM; in test [2], 33.6 µM; in test [3], 39.8 µM; in test [4], 40.8 µM; in test [5], 54.6 µM.

For the molecule `Cc1cc(C)cc(Nc2cc(CN(CCCl)CCCl)nc3c(C#N)cnn23)c1`, the IC50 in test [1] is greater than 100 µM; in test [2] it was 59.4 µM; in test [3], 97.4 µM; in test [4], greater than 100 µM; in test [5] it was greater than 100 µM.

Consider `N#Cc1cnn2c(Nc3ccc(N(CCCl)CCCl)cc3)cc(CN3CCC(CO)CC3)nc12`, for which the IC50 in test [1] came out at 26.8 µM; in test [2], 8.54 µM; in test [3], 12.8 µM; in test [4] it was 11.5 µM; in test [5], 16.2 µM.

Turning to `CCOC(=O)C1CCN(Cc2cc(Nc3ccc(N(CCCl)CCCl)cc3)n3ncc(C#N)c3n2)CC1`, the IC50 in test [1] is greater than 100 µM; in test [2], 74.2 µM; in test [3], greater than 100 µM; in test [4] it was 74.1 µM; in test [5] it was greater than 100 µM.

As to `N#Cc1cnn2c(Nc3ccc(N(CCCl)CCCl)cc3)cc(CN3CCC(O)CC3)nc12`, the IC50 is 20.9 µM in test [1]; 9.11 µM in test [2]; 20.6 µM in test [3]; 13.7 µM in test [4]; 20.4 µM in test [5].

With `N#Cc1cnn2c(Nc3cccc(N(CCCl)CCCl)c3)cc(CN3CCC(CO)CC3)nc12`, the 50% inhibitory concentration (IC50) turned out to be 33.4 µM in test [1]; 18.4 µM in test [2]; 27.9 µM in test [3]; 30.7 µM in test [4]; 41.1 µM in test [5].

`N#Cc1cnn2c(Nc3ccc(Cl)cc3)cc(CN(CCCl)CCCl)nc12`: the IC50 is 42.9 µM in test [1]; 39.3 µM in test [2]; 79.5 µM in test [3]; 50.6 µM in test [4]; 33 µM in test [5].

With `CCN1CCN(Cc2cc(Nc3cccc(N(CCCl)CCCl)c3)n3ncc(C#N)c3n2)CC1`, the IC50 was 44.1 µM in test [1]; 16.6 µM in test [2]; 16.5 µM in test [3]; 22.7 µM in test [4]; 23.9 µM in test [5].

On to `CCOC(=O)c1ccc(Nc2cc(CN(CCCl)CCCl)nc3c(C#N)cnn23)cc1`, for which the IC50 in test [1] came out at 37.3 µM; in test [2], 52.1 µM; in test [3], 85.4 µM; in test [4] it was 64.4 µM; in test [5], 26.4 µM.

In the case of `N#Cc1cnn2c(Nc3ccccc3Cl)cc(CN(CCCl)CCCl)nc12`, the IC50 in test [1], in test [2], in test [3], in test [4] and in test [5] was greater than 100 µM in each case.

As for `COc1cc(Nc2cc(CN(CCCl)CCCl)nc3c(C#N)cnn23)cc(OC)c1`, the IC50 in test [1], in test [2], in test [3], in test [4] and in test [5] was greater than 100 µM in each case.

For `N#Cc1cnn2c(Nc3ccc(C(F)(F)F)cc3)cc(CN(CCCl)CCCl)nc12`, the IC50 is 95.1 µM in test [1]; 55.5 µM in test [2]; greater than 100 µM in test [3]; greater than 100 µM in test [4]; 33 µM in test [5].

With `CN1CCN(Cc2cc(Nc3cccc(N(CCCl)CCCl)c3)n3ncc(C#N)c3n2)CC1`, the IC50 in test [1] came out at 50.5 µM; in test [2], 17.6 µM; in test [3], 19.5 µM; in test [4], 15.3 µM; in test [5], 41.1 µM.

Consider `Cc1ccccc1Nc1cc(CN(CCCl)CCCl)nc2c(C#N)cnn12`, for which the IC50 in test [1] was greater than 100 µM; in test [2] it was greater than 100 µM; in test [3], greater than 100 µM; in test [4] it was greater than 100 µM; in test [5] it was 99.2 µM.

In the case of `CC1CCN(Cc2cc(Nc3cccc(N(CCCl)CCCl)c3)n3ncc(C#N)c3n2)CC1`, the IC50 in test [1] is 55.8 µM; in test [2], 33.8 µM; in test [3], 35.9 µM; in test [4], 25.9 µM; in test [5] it was greater than 100 µM.

As to `C#Cc1cccc(Nc2cc(CN(CCCl)CCCl)nc3c(C#N)cnn23)c1`, the IC50 was 83.1 µM in test [1]; 44.2 µM in test [2]; greater than 100 µM in test [3]; greater than 100 µM in test [4]; 34 µM in test [5].

`N#Cc1cnn2c(Nc3ccc(F)c(C(F)(F)F)c3)cc(CN(CCCl)CCCl)nc12`: the IC50 was greater than 100 µM in test [1]; greater than 100 µM in test [2]; greater than 100 µM in test [3]; greater than 100 µM in test [4]; 75.1 µM in test [5].

With `Cc1cc(Nc2cc(CN(CCCl)CCCl)nc3c(C#N)cnn23)ccc1F`, the IC50 in test [1] came out at 76.1 µM; in test [2], 39 µM; in test [3], 75 µM; in test [4], 77.9 µM; in test [5] it was 38 µM.

Take `N#Cc1cnn2c(Nc3ccc(N(CCCl)CCCl)cc3)cc(CN3CCC(c4ccccc4)CC3)nc12`: the IC50 in test [1], in test [2], in test [3], in test [4] and in test [5] was greater than 100 µM each time.

For `N#Cc1cnn2c(Nc3cccc(N(CCCl)CCCl)c3)cc(CN3CCCC3)nc12`, the IC50 is 35.4 µM in test [1]; 14.4 µM in test [2]; 17.5 µM in test [3]; 15.7 µM in test [4]; 37.5 µM in test [5].

Regarding `N[C@@H](Cc1ccc(N(CCCl)CCCl)cc1)C(=O)O` [MELPHALAN], the half-inhibitory concentration (IC50) was greater than 100 µM in test [1]; 18.3 µM in test [2]; 43.8 µM in test [3]; greater than 100 µM in test [4]; 40.6 µM in test [5].

As to `CN(C)C1CCN(Cc2cc(Nc3cccc(N(CCCl)CCCl)c3)n3ncc(C#N)c3n2)CC1`, the IC50 in test [1] is 27 µM; in test [2], 9.22 µM; in test [3], 12.7 µM; in test [4], 15.3 µM; in test [5], 25.2 µM.

Turning to `N#Cc1cnn2c(Nc3cc(F)cc(F)c3)cc(CN(CCCl)CCCl)nc12`, the IC50 in test [1] is greater than 100 µM; in test [2] it was greater than 100 µM; in test [3] it was greater than 100 µM; in test [4] it was greater than 100 µM; in test [5] it was 84.4 µM.

On to `N#Cc1cnn2c(Nc3ccccc3Br)cc(CN(CCCl)CCCl)nc12`, for which the IC50 in test [1], in test [2], in test [3], in test [4] and in test [5] was greater than 100 µM each time.

Turning to `N#Cc1cnn2c(Nc3ccc(F)cc3)cc(CN(CCCl)CCCl)nc12`, the IC50 was 84.4 µM in test [1]; 64.2 µM in test [2]; greater than 100 µM in test [3]; greater than 100 µM in test [4]; 77.5 µM in test [5].

`N#Cc1cnn2c(Nc3cccc(Br)c3)cc(CN(CCCl)CCCl)nc12`: the IC50 was greater than 100 µM in test [1]; 49.7 µM in test [2]; greater than 100 µM in test [3]; greater than 100 µM in test [4]; 41 µM in test [5].

For `N#Cc1cnn2c(Nc3cccc(N(CCCl)CCCl)c3)cc(CN3CCC(N4CCCCC4)CC3)nc12`, the IC50 in test [1] is 22.4 µM; in test [2], 9.07 µM; in test [3] it was 13.2 µM; in test [4], 9.36 µM; in test [5] it was 25.1 µM.

Values taken from ChEMBL document CHEMBL3853295, “Design and synthesis of novel pyrazolo[1,5-a]pyrimidine derivatives bearing nitrogen mustard moiety and evaluation of their antitumor activity in vitro and in vivo” (Eur J Med Chem, 2016).
